NR2E3 ag-1 = NR2E3 (human) agonism; Q9Y5X4; GST-NR2E3/biotin-RetCOR TR-FRET, 1536-well; inhibition of corepressor binding, % at 4.78 µM; 320,000 tested, 0.12% active;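 active means percent inhibition above the cutoff of mean plus 3 SD of all tested compounds, set per screening campaign, cut at about 20% in these data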;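 further: 0% = DMSO wells and 100% = biotin wells as full block of FRET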
Target sequence (Q9Y5X4 whole entry, looked up): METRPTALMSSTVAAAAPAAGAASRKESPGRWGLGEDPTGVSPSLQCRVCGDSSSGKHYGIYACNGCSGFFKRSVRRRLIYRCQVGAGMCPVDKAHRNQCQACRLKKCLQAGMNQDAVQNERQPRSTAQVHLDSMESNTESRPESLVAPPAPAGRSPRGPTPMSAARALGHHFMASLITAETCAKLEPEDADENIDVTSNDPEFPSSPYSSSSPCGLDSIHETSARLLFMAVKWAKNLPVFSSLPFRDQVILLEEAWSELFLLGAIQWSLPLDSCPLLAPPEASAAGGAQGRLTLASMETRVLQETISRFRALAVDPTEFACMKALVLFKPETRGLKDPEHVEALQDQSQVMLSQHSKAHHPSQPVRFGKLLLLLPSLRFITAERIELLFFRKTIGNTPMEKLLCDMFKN
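system = GST-tagged NR2E3 plus biotinylated RetCOR corepressor | input = 1.35 nM GST-NR2E3 | also added = 7 nM biotin-RetCOR | schedule = 5 h incubation at 4 °C | measured by = TR-FRET with europium anti-GST and streptavidin-D2, 340 nm excitation | read-out = percent loss of FRET ratio relative to control wells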
NadD block = NadD (S. aureus) enzyme inhibition. purified NadD enzyme, colorimetric absorbance read-out. inhibition, % at 20 µM. 360,000 tested, 0.78% active. AID 602399; in the data active means inhibition above about 26%
MsrA act = activators of bovine methionine sulfoxide reductase A; purified bovine MsrA, absorbance read-out; activation, % at 10.6 µM; 360,000 tested, 0.3% active; AID 602163; in the data active means activation above about 7.5%;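 further: 0% = vehicle and 100% = reference activator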
GalR3 antagonist = antagonists of human GalR3; O60755; HEK293 GalR3-CNG cAMP membrane potential fluorescence; galR3 body fused to GalR1 C-terminus; inhibition, % at 3 µM; 360,000 tested, 0.44% active;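 active means inhibition above the screen-wide average plus 3 SD, cut at about 13% in these data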;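 further: forskolin and galanin both at EC90 stimulate the cells; cAMP rise reported by CNG channel membrane potential dye signal; 0% = forskolin plus galanin with DMSO and 100% = forskolin alone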
Target sequence (O60755 1-299 limits assumed): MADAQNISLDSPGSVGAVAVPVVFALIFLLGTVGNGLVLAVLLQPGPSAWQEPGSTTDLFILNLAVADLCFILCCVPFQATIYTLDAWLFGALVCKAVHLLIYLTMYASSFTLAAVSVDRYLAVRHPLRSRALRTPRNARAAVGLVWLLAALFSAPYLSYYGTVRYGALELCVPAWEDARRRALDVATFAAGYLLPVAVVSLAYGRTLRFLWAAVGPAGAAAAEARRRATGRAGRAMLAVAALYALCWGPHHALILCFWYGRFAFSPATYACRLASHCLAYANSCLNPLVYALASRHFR
NR2E3 ag-2 = activates human NR2E3 receptor | Q9Y5X4 | CHO-S Gal4-NCOR/VP16-NR2E3 two-hybrid, luciferase | inhibition of corepressor binding, % at 3.98 µM | 360,000 tested, 0.35% active | AID 602229;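 active means inhibition above the mean of all tested compounds plus 3 SD, cut at about 70% in these data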;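 further: 0% = DMSO with NR2E3 transfected cells and 100% = cells lacking NR2E3 construct; higher means lower luciferase signal from less NR2E3 corepressor binding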
MsrA inhibitor = inhibits bovine methionine sulfoxide reductase A; purified bovine MsrA, absorbance read-out; inhibition, % at 15.5 µM; 360,000 tested, 0.75% active; AID 651718; in the data active means inhibition above about 4.5%;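 further: 0% = vehicle wells with enzyme and 100% = reference inhibitor wells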
NR2E3 ag confirm = NR2E3 agonism confirmed in two-hybrid assay; CHO-S mammalian two-hybrid NR2E3-NCOR, luciferase luminescence; inhibition, % at 3.98 µM; 2,300 tested, 51% active; AID 624378; shares compounds with NR2E3 ag-2;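 active means average inhibition above a cutoff equal to the mean inhibition of all tested compounds plus one SD, cut at about 70% in these data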;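 further: 0% = DMSO in NR2E3 cells and 100% = DMSO in cells lacking NR2E3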
GAL4-VP16 luc = GAL4-VP16 reporter inhibition in NR2E3 agonist counterscreen | AID 624379 | shares compounds with NR2E3 ag-2 | CHO-S GAL4-VP16 luciferase reporter, luminescence | inhibition, % at 3.98 µM | 2,300 tested, 29% active;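 active means mean inhibition above a cutoff equal to the average over all tested compounds plus one standard deviation, cut at about 70% in these data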;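 further: luciferase from a UAS reporter driven by GAL4-VP16 transactivation; 0% = DMSO with VP16-transfected cells and 100% = DMSO with cells lacking VP16; higher means less reporter light so more repression of VP16 activity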
Numbers without * were called inactive. Sampled rows, rich in hits. Any-hit rate of the full collection: about 2.5%.

Results for Cc1[nH]n2c(=O)cc(C(C)(C)C)nc2c1-c1ccccc1 ?
NR2E3 ag-1: 6; NadD block: 5; MsrA act: 0; GalR3 antagonist: 2; NR2E3 ag-2: 51; MsrA inhibitor: 1; NR2E3 ag confirm: 100*; GAL4-VP16 luc: 96*

Results for Cc1cc(N2CCN(c3ccccc3)CC2)nc(-n2nc(C)cc2C)n1 ?
NR2E3 ag-1: -2; NadD block: 3; MsrA act: -3; GalR3 antagonist: -4; NR2E3 ag-2: 82*; MsrA inhibitor: 0; NR2E3 ag confirm: -13; GAL4-VP16 luc: 12

What do the screens show for `COc1ccc(-c2nnc(CSc3nnc(-c4ccncc4)n3C3CCCCC3)o2)cc1OC`?
NR2E3 ag-1: 0; NadD block: -6; MsrA act: 1; GalR3 antagonist: -1; NR2E3 ag-2: -17; MsrA inhibitor: -1

How did Cc1c(C(C)C)c(=O)n(-c2ccc(S(=O)(=O)N3CCOCC3)cc2)n1C do in these assays?
NR2E3 ag-1: 0; NadD block: 1; MsrA act: -9; GalR3 antagonist: 2; NR2E3 ag-2: 11; MsrA inhibitor: 0

Results for COc1ccc(C2CCc3cc4c(cc3C2=NO)OCO4)cc1OC (stereo unspecified) ?
NadD block: 0; MsrA act: -7; GalR3 antagonist: -2; NR2E3 ag-2: 67; MsrA inhibitor: -1; NR2E3 ag confirm: 39; GAL4-VP16 luc: 44

What do the screens show for `O=C1NC[C@H](c2ccccc2)OC(=O)[C@@H](Cc2ccc(F)cc2)CC/C=C/C[C@H]1CC(=O)N(CCO)Cc1ccccc1`?
NadD block: -11; MsrA act: 0; GalR3 antagonist: -8; NR2E3 ag-2: 49; MsrA inhibitor: -1; NR2E3 ag confirm: 37; GAL4-VP16 luc: 31

Results for CC1=C(C(=O)NC2CCCc3c2cnn3-c2cccc(C)c2C)OCCO1 (stereo unspecified) ?
NR2E3 ag-1: 1; NadD block: 3; MsrA act: 0; GalR3 antagonist: 0; NR2E3 ag-2: 80*; MsrA inhibitor: 0; NR2E3 ag confirm: 73*; GAL4-VP16 luc: 67

What do the screens show for `CC[C@H](CO)Nc1nc(Nc2cccc(Cl)c2)c2ncn(C(C)C)c2n1`?
NR2E3 ag-1: 3; NadD block: -1; MsrA act: -11; GalR3 antagonist: -5; NR2E3 ag-2: 92*; MsrA inhibitor: -1; NR2E3 ag confirm: 74*; GAL4-VP16 luc: 66

What do the screens show for `COc1ccc(NC(=O)C2Cc3c(-c4cccc(F)c4)ccnc3O2)cc1OC` (stereo unspecified)?
NadD block: 3; MsrA act: -7; GalR3 antagonist: -8; NR2E3 ag-2: 73*; MsrA inhibitor: 0; NR2E3 ag confirm: 67; GAL4-VP16 luc: 58

Results for Cc1ccc(-c2ccc(C(=O)Nc3ccccc3)o2)c2ccccc12 ?
NR2E3 ag-1: 2; NadD block: 10; MsrA act: -2; GalR3 antagonist: -9; NR2E3 ag-2: -68; MsrA inhibitor: 2

What do the screens show for `O=C(COc1ccccc1F)Nc1ccc2c(c1)OCCO2`?
NR2E3 ag-1: 4; NadD block: 2; MsrA act: 1; GalR3 antagonist: -6; NR2E3 ag-2: 74*; MsrA inhibitor: -2; NR2E3 ag confirm: 10; GAL4-VP16 luc: -6

How did CCN(CC)c1nc2ccccc2nc1C(C#N)C(=O)NCCc1ccccc1 (stereo unspecified) do in these assays?
NR2E3 ag-1: -2; NadD block: 0; MsrA act: 1; GalR3 antagonist: -3; NR2E3 ag-2: -15; MsrA inhibitor: -1

How did CN(C)c1ccc(CNc2ncnc3sccc23)cc1 do in these assays?
NR2E3 ag-1: 0; NadD block: -3; MsrA act: -8; GalR3 antagonist: 0; NR2E3 ag-2: 99*; MsrA inhibitor: 1; NR2E3 ag confirm: 93*; GAL4-VP16 luc: 70

What do the screens show for `Cc1cc(C)c(C(=O)N2CCCC(CNS(=O)(=O)c3cccs3)C2)o1` (stereo unspecified)?
NR2E3 ag-1: 1; NadD block: -5; MsrA act: -2; GalR3 antagonist: -1; NR2E3 ag-2: -7; MsrA inhibitor: 0

How did CC(C)(C)c1ccc(NC(=S)NCc2cccs2)cc1 do in these assays?
NR2E3 ag-1: 0; NadD block: -3; MsrA act: 0; GalR3 antagonist: -4; NR2E3 ag-2: 70; MsrA inhibitor: 0; NR2E3 ag confirm: 64; GAL4-VP16 luc: 40

What do the screens show for `CC(C)CCNC(=O)C1CCCN1C(=O)NC1CCCCC1` (stereo unspecified)?
NR2E3 ag-1: 3; NadD block: 1; MsrA act: -3; GalR3 antagonist: 0; NR2E3 ag-2: 10; MsrA inhibitor: 0

Results for Cc1cccnc1Nc1nc(-c2ccc(O)c(O)c2)cs1 ?
NR2E3 ag-1: 2; NadD block: 2; MsrA act: 2; GalR3 antagonist: 3; NR2E3 ag-2: -129; MsrA inhibitor: -1

How did c1ccc(CNc2nc(NCc3ccccc3)c3sccc3n2)cc1 do in these assays?
NadD block: 12; MsrA act: 5; GalR3 antagonist: -10; NR2E3 ag-2: 63; MsrA inhibitor: 0; NR2E3 ag confirm: 74*; GAL4-VP16 luc: 61

How did COc1ccccc1NC(=S)N/N=C/c1ccc(O)cc1 do in these assays?
NR2E3 ag-1: 0; NadD block: -5; MsrA act: -7; GalR3 antagonist: -5; NR2E3 ag-2: -144; MsrA inhibitor: 4

Results for COc1cccc(NC(=O)CSc2nnc(-c3cc(C)n(-c4ccccc4)c3C)o2)c1 ?
NR2E3 ag-1: -1; NadD block: -7; MsrA act: -1; GalR3 antagonist: 0; NR2E3 ag-2: 22; MsrA inhibitor: -1

How did COc1ccc(-c2nn(-c3ccccc3)cc2/C=C2/SC(=S)N(CCC(=O)O)C2=O)cc1 do in these assays?
NR2E3 ag-1: -2; NadD block: 25; MsrA act: -11; GalR3 antagonist: -8; NR2E3 ag-2: 19; MsrA inhibitor: 0

What do the screens show for `CCCN(CC1CC1)C(=S)NC(=O)c1cc(Br)ccc1Cl`?
NadD block: -6; MsrA act: -14; GalR3 antagonist: -5; NR2E3 ag-2: 81*; MsrA inhibitor: 0; NR2E3 ag confirm: -1; GAL4-VP16 luc: 8

Results for Cc1cccc(C(=O)NCC(=O)N2CCN(S(=O)(=O)/C=C/c3ccccc3)CC2)c1 ?
NR2E3 ag-1: 4; NadD block: 1; MsrA act: -1; GalR3 antagonist: -5; NR2E3 ag-2: -5; MsrA inhibitor: 0

Results for S=C1NCCOCCOCCOCCN1 ?
NR2E3 ag-1: 1; NadD block: -5; MsrA act: -4; GalR3 antagonist: 2; NR2E3 ag-2: 15; MsrA inhibitor: 0

Results for COc1cc(C(O)c2nc(-c3cc(F)cc(F)c3)cs2)ccc1F (stereo unspecified) ?
NadD block: 2; MsrA act: -1; GalR3 antagonist: -7; NR2E3 ag-2: 0; MsrA inhibitor: 0

Source: PubChem
